This is a sample that favours compounds with a hit; in the whole collection about 3.3% have one here.
XiGFP reactiv: activators of inactive X chromosome reactivation, primary screen, imaging, XiGFP fibroblasts, GFP high-content imaging, set 2. XiGFP mouse fibroblasts, % GFP-positive cells imaging, 3 d; cells co-treated with 5-aza-dC sensitizer; scaled so ellipticine positive control = 100%. activation, % at 7.58 µM. actives 0.055% (n = 360,000). AID 743238, 2013;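 active = mean normalized replicate activation at least 10% and every replicate at or above 10%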
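Material: XiGFP fibroblasts, SV40-immortalized. Buffer or medium: DMEM plus 5-aza-dC sensitizer. Compound: single concentration per compound, delivered by pin transfer. Times: 3 days compound exposure. Controls: ellipticine 6 µM.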
DENV2 CPE rescue: inhibitors of DENV2 cytopathic effect, primary screen, cell-based, plate reader, single concentration; CPE inhibition, % at 9.99 µM; actives 1.7% (n = 350,000); DENV2-infected cells, cytopathic effect rescue; in the data active = CPE inhibition above about 20%, passing the limit was not always enough; tested in BHK-21 cells
PglD DTNB: C. jejuni PglD acetyltransferase inhibitors, primary screen, biochemical, DTNB colorimetric, single point. purified PglD enzyme, DTNB colorimetric CoA detection. inhibition, % at 12.5 µM. actives 0.098% (n = 360,000). AID 602405, 2012; in the data active = inhibition above about 16%, passing the limit was not always enough
E-selectin induc: E-selectin induction in HUVECs, primary screen, imaging, HUVEC, immunofluorescence imaging, single point; P16581; normalized: neutral wells 0, TNF-alpha wells 100; activation, % at 7.58 µM; actives 0.37% (n = 260,000); AID 686992, 2013;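 active = mean E-selectin-positive cell signal at least 10% of the positive control, reached in at least 60% of replicates, without over 20% cell loss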
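Test system: HUVEC | Signal: Immunofluorescence imaging | Read-out: Percent E-selectin-positive cells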
Statin myotox sup: suppressors of statin myotoxicity in C2C12 myotubes, primary screen, cell-based, single point, plate reader; C2C12 myotubes + simvastatin, ATP luminescence, 48 h; scaled: DMSO 0, geranylgeraniol control 100; rescue of ATP level, % at 7.49 µM; actives 0.78% (n = 330,000); AID 602340, 2012;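 active = mean ATP rescue above about 67%, or every replicate alone reaching that limit, limit read from the data, passing the limit was not always enough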;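 note: myotubes were challenged with 10 µM simvastatin during compound exposure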
FGF22 binding: binders of human FGF22 protein, primary screen, FGF22 synaptogenesis inhibitor project, biophysical, thermal shift, single point. Fibroblast growth factor 22 (Homo sapiens), Q9HCT0. recombinant FGF22 thermal shift, SYPRO orange fluorescence; percent of sucrose octasulfate shift, DMSO zero. activity (Tm shift, normalised), % at 9.99 µM. actives 1.5% (n = 340,000). AID 651658, 2012;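 active = mean Tm shift, scaled 0 neutral to 100 positive control, at about 1.3% or above, every replicate too, limit read from the data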
Target sequence (Q9HCT0 whole entry, looked up): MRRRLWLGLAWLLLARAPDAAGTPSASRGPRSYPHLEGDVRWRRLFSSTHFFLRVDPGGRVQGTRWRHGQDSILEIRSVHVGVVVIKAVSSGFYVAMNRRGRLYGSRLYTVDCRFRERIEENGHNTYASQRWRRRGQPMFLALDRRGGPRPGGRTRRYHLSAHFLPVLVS
Each line names hits and unclear results; the compound was inactive in the other large screens; ! = not active in a repeat.

CC1=NN(c2ccccc2)C(=O)/C1=C/c1c(O)[nH]c(=O)[nH]c1=O	FGF22 binding 1.4
CN1OC[C@@H]2CN[C@H](c3ccc(Br)cc3)C[C@@H]21	DENV2 CPE rescue 26 (no result: PglD DTNB)
c1ccc(C2(NC3=NCCO3)CCCCC2)cc1	FGF22 binding 43
CCCCC1(CCC)C(=O)NC(=S)NC1=O	FGF22 binding 43
O=C(Cc1ccccc1)N1CCCCN2[C@H](CO)[C@H](c3ccc(C#CC4(O)CCCC4)cc3)[C@H]2C1	none (no result: Statin myotox sup)
O=C1OCCC1C(=O)c1ccccc1 (centres undefined)	FGF22 binding 44 (no result: PglD DTNB, Statin myotox sup)
CC(C)(C)NS(=O)(=O)c1ccc(OCC(=O)N2CCN(Cc3ccccc3)CC2)cc1	FGF22 binding 44 (no result: PglD DTNB, E-selectin induc, Statin myotox sup)
CC(=O)c1ccc2c(c1)OCO2	none (no result: XiGFP reactiv, E-selectin induc)
O=C1NC(=O)C(=Cc2ccc(OCC(=O)N3CCOCC3)cc2)C(=O)N1	DENV2 CPE rescue 64 (no result: PglD DTNB, E-selectin induc, Statin myotox sup)
CCC(=O)N1[C@@H]2Cn3c(ccc(C4=CCCC4)c3=O)[C@H]1[C@@H](C(=O)OC)[C@@H]2CO	none
CN(CCOc1ccc(C=C2C(=O)NC(=O)NC2=O)cc1)c1ccccn1	none (no result: E-selectin induc, Statin myotox sup)
O=C(c1ccc2c(c1)ncn2-c1ccc(F)cc1F)N1CCC2(CC1)OCCO2	FGF22 binding 44 (no result: PglD DTNB, E-selectin induc, Statin myotox sup)
C/C=C/c1ccc2c(c1)OCO2	DENV2 CPE rescue 20 (no result: XiGFP reactiv, E-selectin induc)
CN(C)C(=O)Oc1cccc2c(OC(=O)N(C)C)cccc12	none (no result: XiGFP reactiv, DENV2 CPE rescue, E-selectin induc, FGF22 binding)
c1ccc2nc(N3CCNCC3)ccc2c1	E-selectin induc 70!
O=C(O)[C@@H]1[C@@H](CO)[C@@H]2Cn3c(ccc(-c4cccnc4)c3=O)[C@H]1N2C(=O)Nc1cc(F)ccc1F	none
O=C(CN1CC(c2ccccc2)CC1=O)NCc1ccc(F)cc1 (centres undefined)	FGF22 binding 43
CCCC1(CC(C)C)C(=O)NC(=S)NC1=O	none (no result: PglD DTNB, Statin myotox sup)
CC(C)NC(=O)N1C[C@@H]2C(c3ccccc3)[C@H](C1)N2C (some centres undefined)	none (no result: DENV2 CPE rescue, PglD DTNB, E-selectin induc, Statin myotox sup, FGF22 binding)
CCN1CCC(NCC2CCCCC2)CC1	DENV2 CPE rescue 32 (no result: E-selectin induc)
CC1(C)CC(=O)CC(C)(C)N1O	FGF22 binding 45 (no result: PglD DTNB, Statin myotox sup)
CNCC1(c2ccccc2)CCCC1	none (no result: XiGFP reactiv, DENV2 CPE rescue, E-selectin induc, FGF22 binding)
CC(C)(Cl)[N+](=O)[O-]	DENV2 CPE rescue 130 (no result: XiGFP reactiv, E-selectin induc)
O=S(=O)(NC1CCCCCCC1)OCC(Cl)(Cl)Cl	DENV2 CPE rescue 34
O=S(=O)(NC1CCCC1)OCC(Cl)(Cl)Cl	DENV2 CPE rescue 27 (no result: E-selectin induc)
CC1=NN(c2ccccc2)C(=O)/C1=C/c1c(O)[nH]c(=S)[nH]c1=O	none (no result: XiGFP reactiv, DENV2 CPE rescue, PglD DTNB, E-selectin induc, FGF22 binding)
CN(C(=O)Oc1cccc2ccccc12)C1C=CCC1 (centres undefined)	DENV2 CPE rescue 65, FGF22 binding 43
C=CCn1c(O)c(C(C)=NCCCO)c(=O)[nH]c1=O	Statin myotox sup 108 (no result: XiGFP reactiv, DENV2 CPE rescue, E-selectin induc, FGF22 binding)
Cc1cc(C)c(NC2=NCCCS2)c(C)c1	Statin myotox sup 82 (no result: XiGFP reactiv, DENV2 CPE rescue, E-selectin induc, FGF22 binding)
COC(=O)[C@@H]1[C@@H](CO)[C@@H]2Cn3c(ccc(-c4ccc(F)cc4)c3=O)[C@H]1N2Cc1cccnc1	none
O=C(O)[C@@H]1[C@@H](CO)[C@@H]2Cn3c(ccc(-c4ccncc4)c3=O)[C@H]1N2C(=O)C1CCC1	none
CN(C)C(=O)Oc1ccc(C(=O)c2ccccc2)cc1	none (no result: XiGFP reactiv, DENV2 CPE rescue, E-selectin induc)
C=CCN1[C@@H]2CN(C(C)=O)C[C@H]1C2c1ccc(Br)cc1 (some centres undefined)	none (no result: DENV2 CPE rescue, PglD DTNB, E-selectin induc, Statin myotox sup, FGF22 binding)
CCN1CCC(N(C)C2CCCCC2)CC1	none
C[n+]1c(-c2ccccc2)c2cc(N)ccc2c2ccc(N)cc21	XiGFP reactiv 19
COC(=O)[C@H]1[C@H](CO)[C@H]2Cn3c(ccc(C4=CCCCC4)c3=O)[C@@H]1N2Cc1ccccc1OC	none (no result: PglD DTNB, Statin myotox sup, FGF22 binding)
O=C1CNC[C@@H]2[C@H](c3ccc(Br)cc3)[C@H](CO)N12	none (no result: PglD DTNB, Statin myotox sup)
Cc1cccc(OP(N)(N)=O)c1C	FGF22 binding 43 (no result: PglD DTNB)
CC=Cc1ccc2n(c1=O)C[C@@H]1[C@@H](CO)[C@H](C(=O)OC)[C@H]2N1CC1CCCCC1 (mixture of isomers)	none
O=S1(=O)CCN(CCc2c[nH]c3ccccc23)CC1	FGF22 binding 43 (no result: PglD DTNB, Statin myotox sup)
NP(=O)(OCCCc1ccccc1)Oc1ccc(Cl)cc1 (centres undefined)	DENV2 CPE rescue 20 (no result: E-selectin induc)
COC(=O)[C@@H]1[C@@H](CO)[C@@H]2Cn3c(cccc3=O)[C@H]1N2C(=O)C1CCC1	none (no result: XiGFP reactiv, E-selectin induc)
CCCNC(=O)[C@H]1[C@H](CO)[C@H]2Cn3c(cccc3=O)[C@H]2N1CC	none (no result: PglD DTNB, Statin myotox sup, FGF22 binding)
CC(C)(C)n1cc(C(=O)c2ccccc2)cc1-c1ccccc1	DENV2 CPE rescue 36
O=c1[nH]c2cc(Cl)ccc2n1C1CCN(Cc2ccc(-c3nc4ccccc4nc3-c3ccccc3)cc2)CC1	none (no result: PglD DTNB, Statin myotox sup)
Cc1nc2cc(C(=O)N3CCC4(CC3)OCCO4)ccc2n1-c1ccc(Br)cc1	none (no result: XiGFP reactiv, DENV2 CPE rescue, E-selectin induc, FGF22 binding)
CC=Cc1ccc2n(c1=O)C[C@@H]1[C@@H](CO)[C@H](C(=O)OC)[C@H]2N1CC1CCCC1 (mixture of isomers)	none (no result: PglD DTNB, Statin myotox sup, FGF22 binding)
Cc1ccc2nc(-c3ccc(CN4CCC(n5c(=O)[nH]c6cc(Cl)ccc65)CC4)cc3)c(-c3ccccc3)nc2c1	DENV2 CPE rescue 52 (no result: PglD DTNB, Statin myotox sup)
COc1cc(C(=O)NN=Cc2ccc(N(CCCl)CCCl)cc2)cc(OC)c1OC	FGF22 binding 44
CN1CC(C(=O)c2ccccc2)C(C(=O)c2ccccc2)C1 (centres undefined)	none (no result: XiGFP reactiv, DENV2 CPE rescue, E-selectin induc, FGF22 binding)
